From article PMC3149718 (Molecular and cellular biochemistry, 2011)
Substitutions are numbered along the chain they refer to. Values belong to the molecule of their own block, whether it stands above or below them.

Assays:
[1] = biological target: T1, Cy3-labeled CPTI WT 89-residue peptide (Rattus norvegicus, UniProt P32198); assay: FRET between Cy3-labeled CPTI peptide and Cy5-labeled LCFA-CoA binding proteins; conditions: Cy5-labeled acceptor protein; for Sensitized Emission R (intermolecular distance): donor Cy3-CPTI WT
T1 sequence (P32198 381-469): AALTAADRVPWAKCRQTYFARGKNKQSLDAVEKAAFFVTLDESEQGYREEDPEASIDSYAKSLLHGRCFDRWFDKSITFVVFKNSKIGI

[2] = biological target: T2, Cy3-labeled W391A 89-residue CPTI peptide (Rattus norvegicus, UniProt P32198, W391A); assay: as above; conditions: donor Cy3-W391A, Cy5-labeled acceptor protein
T2 sequence (P32198 381-469 W391A): T1 sequence (P32198 381-469) with W11A

[3] = biological target: T3, Cy3-labeled W452A 89-residue CPTI peptide (Rattus norvegicus, UniProt P32198, W452A); assay: as above; conditions: donor Cy3-W452A, Cy5-labeled acceptor protein
T3 sequence (P32198 381-469 W452A): T1 sequence (P32198 381-469) with W72A

[4] = biological target: T4, wild-type CPTI in mitochondria from yeast (Rattus norvegicus, UniProt P32198); assay: CPTI activity assay; type: biochemical
T4 sequence (P32198 1-773): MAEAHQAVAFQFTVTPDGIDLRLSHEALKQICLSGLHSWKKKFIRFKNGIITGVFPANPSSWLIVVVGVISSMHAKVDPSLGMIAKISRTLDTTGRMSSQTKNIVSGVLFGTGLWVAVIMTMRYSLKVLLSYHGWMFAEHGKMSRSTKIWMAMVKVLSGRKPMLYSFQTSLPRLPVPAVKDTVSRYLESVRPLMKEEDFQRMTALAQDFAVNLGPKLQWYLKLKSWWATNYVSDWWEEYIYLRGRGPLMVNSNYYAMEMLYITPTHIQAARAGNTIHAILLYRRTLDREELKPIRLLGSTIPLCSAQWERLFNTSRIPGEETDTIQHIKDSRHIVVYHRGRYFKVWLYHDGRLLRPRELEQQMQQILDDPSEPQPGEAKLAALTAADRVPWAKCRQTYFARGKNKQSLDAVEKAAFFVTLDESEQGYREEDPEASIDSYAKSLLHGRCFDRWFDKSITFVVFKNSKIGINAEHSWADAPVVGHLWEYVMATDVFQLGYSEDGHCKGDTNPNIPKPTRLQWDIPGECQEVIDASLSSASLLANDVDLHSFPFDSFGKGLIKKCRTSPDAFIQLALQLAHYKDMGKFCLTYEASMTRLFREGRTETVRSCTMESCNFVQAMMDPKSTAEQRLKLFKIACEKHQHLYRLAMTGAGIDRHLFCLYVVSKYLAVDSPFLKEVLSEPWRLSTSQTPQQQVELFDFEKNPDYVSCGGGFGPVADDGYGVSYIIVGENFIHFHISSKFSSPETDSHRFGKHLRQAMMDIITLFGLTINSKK
Procedure, shortened: (§1)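 Mitochondria isolated from yeast strains expressing wild-type or mutant CPTI were assayed by forward exchange with L-[methyl-3H]carnitine at a fixed 1.0 mM carnitine, using 150 µg mitochondrial protein. […] Incubation was 5 min at 30°C and was stopped with 6% perchloric acid. Values are mean ± SE.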

[5] = biological target: T5, W391A mutant CPTI in mitochondria from yeast (Rattus norvegicus, UniProt P32198, W391A); assay: CPTI activity assay; type: biochemical
T5 sequence (P32198 1-773 W391A): T4 sequence (P32198 1-773) with W391A
Procedure, shortened: as §1

[6] = biological target: T6, W452A mutant CPTI in mitochondria from yeast (Rattus norvegicus, UniProt P32198, W452A); assay: CPTI activity assay; type: biochemical
T6 sequence (P32198 1-773 W452A): T4 sequence (P32198 1-773) with W452A
Procedure, shortened: as §1

[7] = donor protein 15uM, palmitoyl-CoA to protein molar ratio 7.41
[8] = donor protein 30uM, palmitoyl-CoA to protein molar ratio 3.70
[9] = donor protein 60uM, palmitoyl-CoA to protein molar ratio 1.85

Molecule: CytoC: Cytochrome C purchased from Sigma Aldrich, used as control protein [reference compound]
Sensitized Emission Kd ([1]; donor Cy3-CPTI WT 30 nM, PBS 24°C): no FRET or binding was observed

B2: ACBP: Mouse recombinant acyl CoA binding protein (protein)
chain: MSQAEFDKAAEEVKRLKTQPTDEEMLFIYSHFKQATVGDVNTDRPGLLDLKGKAKWDSWNKLKGTSKESAMKTYVEKVDELKKKYGI
modifications: Cy5 dye, approximately 1 dye per protein molecule (in the FRET assay only; unlabelled in circular dichroism)
Sensitized Emission R (intermolecular distance) [1]: 56 ± 1 Å
Sensitized Emission R (intermolecular distance) [2]: 65 ± 1 Å
Sensitized Emission R (intermolecular distance) [3]: 65.8 ± 0.2 Å
CPTI activity, WT [4, 7]: 31.8 ± 2.1 nmol/min/mg
CPTI activity, WT [4, 8]: 27.6 ± 2.4 nmol/min/mg
CPTI activity, WT [4, 9]: 13.2 ± 0.1 nmol/min/mg
CPTI activity, W391A [5, 7]: 3.3 ± 0.1 nmol/min/mg
CPTI activity, W391A [5, 8]: 4.5 ± 0.9 nmol/min/mg
CPTI activity, W391A [5, 9]: 5.7 ± 0.1 nmol/min/mg
CPTI activity, W452A [6, 7]: 0.7 ± 0.2 nmol/min/mg
CPTI activity, W452A [6, 8]: 0.8 ± 0.2 nmol/min/mg
CPTI activity, W452A [6, 9]: 1.3 ± 0.1 nmol/min/mg

More lines, main results first:

CPTI activity, WT [4, 7]: 39.3 ± 2.5 nmol/min/mg
CPTI activity, WT [4, 8]: 37.6 ± 0.1 nmol/min/mg
CPTI activity, WT [4, 9]: 34.0 ± 0.1 nmol/min/mg
CPTI activity, W391A [5, 7]: 4.2 ± 0.1 nmol/min/mg
CPTI activity, W391A [5, 8]: 5.9 ± 0.1 nmol/min/mg
CPTI activity, W391A [5, 9]: 7.4 ± 0.1 nmol/min/mg
CPTI activity, W452A [6, 7]: 0.9 ± 0.2 nmol/min/mg
CPTI activity, W452A [6, 8]: 1.1 ± 0.1 nmol/min/mg
CPTI activity, W452A [6, 9]: 1.6 ± 0.1 nmol/min/mg
B1: L-FABP: Mouse recombinant liver fatty acid binding protein, delipidated (protein)
chain: MNFSGKYQLQSQENFEPFMKAIGLPEDLIQKGKDIKGVSEIVHEGKKIKLTITYGPKVVRNEFTLGEECELETMTGEKVKAVVKLEGDNKMVTTFKGIKSVTELNGDTITNTMTLGDIVYKRVSKRI
modifications: Cy5 dye, approximately 1 dye per protein molecule (in the FRET assay only; unlabelled in circular dichroism)
Sensitized Emission R (intermolecular distance) [1]: 56 ± 3 Å
Sensitized Emission R (intermolecular distance) [2]: 50 ± 2 Å
Sensitized Emission R (intermolecular distance) [3]: 82 ± 1 Å

CPTI activity, WT [4, 7]: 31.7 ± 1.1 nmol/min/mg
CPTI activity, WT [4, 8]: 26.1 ± 1.1 nmol/min/mg
CPTI activity, WT [4, 9]: 16.5 ± 0.1 nmol/min/mg
CPTI activity, W391A [5, 7]: 4.7 ± 0.1 nmol/min/mg
CPTI activity, W391A [5, 8]: 5.7 ± 0.2 nmol/min/mg
CPTI activity, W391A [5, 9]: 4.5 ± 0.1 nmol/min/mg
CPTI activity, W452A [6, 7]: 0.8 ± 0.2 nmol/min/mg
CPTI activity, W452A [6, 8]: 1.2 ± 0.2 nmol/min/mg
CPTI activity, W452A [6, 9]: 0.9 ± 0.2 nmol/min/mg
B3: SCP-2: Human recombinant sterol carrier protein-2 (protein, UniProt P22307 1-547, looked up)
Sterol carrier protein 2: MSSSPWEPATLRRVFVVGVGMTKFVKPGAENSRDYPDLAEEAGKKALADAQIPYSAVDQACVGYVFGDSTCGQRAIYHSLGMTGIPIINVNNNCATGSTALFMARQLIQGGVAECVLALGFEKMSKGSLGIKFSDRTIPTDKHVDLLINKYGLSAHPVAPQMFGYAGKEHMEKYGTKIEHFAKIGWKNHKHSVNNPYSQFQDEYSLDEVMASKEVFDFLTILQCCPTSDGAAAAILASEAFVQKYGLQSKAVEILAQEMMTDLPSSFEEKSIIKMVGFDMSKEAARKCYEKSGLTPNDIDVIELHDCFSTNELLTYEALGLCPEGQGATLVDRGDNTYGGKWVINPSGGLISKGHPLGATGLAQCAELCWQLRGEAGKRQVPGAKVALQHNLGIGGAVVVTLYKMGFPEAASSFRTHQIEAVPTSSASDGFKANLVFKEIEKKLEEEGEQFVKKIGGIFAFKVKDGPGGKEATWVVDVKNGKGSVLPNSDKKADCTITMADSDFLALMTGKMNPQSAFFQGKLKITGNMGLAMKLQNLQLQPGNAKL
modifications: Cy5 label
